Values belong to the compound of their own block, whether it stands above or below them.
Tests used:
[1] = Metabolic stability in rat liver microsomes assessed as parent compound remaining at 1 uM measured upto 60 mins in presence of NADPH by LC-MS/MS analysis; assay type: ADME, Microsome; details: read-out: Stabilty
[2] = Metabolic stability in mouse liver microsomes assessed as parent compound remaining at 1 uM measured upto 60 mins in presence of NADPH by LC-MS/MS analysis; assay type: ADME, Microsome; details: read-out: Stabilty
[3] = in vitro; details: human, Caco-2
[4] = Metabolic stability in human liver microsomes assessed as parent compound remaining at 1 uM measured upto 60 mins in presence of NADPH by LC-MS/MS analysis; assay type: ADME, Microsome; details: read-out: Stabilty
[5] = AUC (0 to t) in dog at 10 mg/kg, po measured up to 24 hrs by LC-MS/MS analysis; assay type: ADME, organism-based, Canis lupus familiaris; design: route oral, dose 10 mg/kg, time <=24; details: in vivo
[6] = Drug concentration in human OCI-LY3 cells xenografted SCID Beige mouse tumor at 25 mg/kg, po administered via gavage for 14 days and measured at 2 hrs post last dose by LC-MS/MS analysis; assay type: ADME, organism-based, Neoplasm; details: time 14 day, read-out: Ct
In short: (§1)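 Xenograft-bearing mice (OCI-Ly3) were given oral doses of 25, 50, 100 or 200 mg/kg once daily. Plasma and tumor were collected 2 h after the final dose on day 15. Results are reported as mean plasma concentration (ng/mL) and mean tumor concentration (ng/g) for each dose group.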

[7] = Oral bioavailability in dog at 10 mg/kg measured up to 24 hrs by LC-MS/MS analysis; assay type: ADME, organism-based, Canis lupus familiaris; details: in vivo
[8] = Drug concentration in human OCI-LY3 cells xenografted SCID Beige mouse plasma at 100 mg/kg, po administered via gavage for 14 days and measured at 2 hrs post last dose by LC-MS/MS analysis; assay type: ADME, organism-based; details: time 14 day; in short: as §1
[9] = Clearance in dog at 1 mg/kg, iv measured up to 24 hrs by LC-MS/MS analysis; assay type: ADME, organism-based, Canis lupus familiaris; details: in vivo
[10] = AUC (0 to t) in CD-1 mouse at 10 mg/kg, po measured up to 24 hrs by LC-MS/MS analysis; assay type: ADME, organism-based; design: route oral, dose 10 mg/kg, time <=24; details: in vivo
[11] = Half life in Wistar rat at 3 mg/kg, iv measured up to 24 hrs by LC-MS/MS analysis; assay type: ADME, organism-based; details: in vivo
[12] = Clearance in CD1 mouse at 3 mg/kg, iv measured up to 24 hrs by LC-MS/MS analysis; assay type: ADME, organism-based; details: in vivo
[13] = Initial plasma concentration in Wistar rat at 3 mg/kg, iv by LC-MS/MS analysis; assay type: ADME, organism-based
[14] = AUC (0 to t) in CD-1 mouse at 3 mg/kg, iv measured up to 24 hrs by LC-MS/MS analysis; assay type: ADME, organism-based; design: route intravenous, dose 3 mg/kg, time <=24; details: in vivo
[15] = Cmax in Wistar rat at 10 mg/kg, po measured up to 24 hrs by LC-MS/MS analysis; assay type: ADME, organism-based; design: route oral, dose 10 mg/kg, time <=24; details: in vivo
[16] = Drug concentration in human OCI-LY3 cells xenografted SCID Beige mouse tumor at 50 mg/kg, po administered via gavage for 14 days and measured at 2 hrs post last dose by LC-MS/MS analysis; assay type: ADME, organism-based, Neoplasm; details: time 14 day, read-out: Ct; in short: as §1
[17] = Drug concentration in human OCI-LY3 cells xenografted SCID Beige mouse tumor at 200 mg/kg, po administered via gavage for 14 days and measured at 2 hrs post last dose by LC-MS/MS analysis; assay type: ADME, organism-based, Neoplasm; details: time 14 day, read-out: Ct; in short: as §1
[18] = Initial plasma concentration in CD1 mouse at 3 mg/kg, iv by LC-MS/MS analysis; assay type: ADME, organism-based
[19] = Tmax in CD1 mouse at 10 mg/kg, po measured up to 24 hrs by LC-MS/MS analysis; assay type: ADME, organism-based; details: in vivo
[20] = Oral bioavailability in CD1 mouse at 10 mg/kg measured up to 24 hrs by LC-MS/MS analysis; assay type: ADME, organism-based; details: in vivo
[21] = Oral bioavailability in Wistar rat at 10 mg/kg measured up to 24 hrs by LC-MS/MS analysis; assay type: ADME, organism-based; details: in vivo
[22] = Tmax in dog at 10 mg/kg, po measured up to 24 hrs by LC-MS/MS analysis; assay type: ADME, organism-based, Canis lupus familiaris; details: in vivo
[23] = Initial plasma concentration in dog at 1 mg/kg, iv by LC-MS/MS analysis; assay type: ADME, organism-based, Canis lupus familiaris
[24] = Drug concentration in human OCI-LY3 cells xenografted SCID Beige mouse tumor at 100 mg/kg, po administered via gavage for 14 days and measured at 2 hrs post last dose by LC-MS/MS analysis; assay type: ADME, organism-based, Neoplasm; details: time 14 day, read-out: Ct; in short: as §1
[25] = AUC (0 to t) in dog at 1 mg/kg, iv measured up to 24 hrs by LC-MS/MS analysis; assay type: ADME, organism-based, Canis lupus familiaris; design: route intravenous, dose 1 mg/kg, time <=24; details: in vivo
[26] = Cmax in dog at 10 mg/kg, po measured up to 24 hrs by LC-MS/MS analysis; assay type: ADME, organism-based, Canis lupus familiaris; design: route oral, dose 10 mg/kg, time <=24; details: in vivo
[27] = AUC (0 to t) in Wistar rat at 10 mg/kg, po measured up to 24 hrs by LC-MS/MS analysis; assay type: ADME, organism-based; design: route oral, dose 10 mg/kg, time <=24; details: in vivo
[28] = Drug concentration in human OCI-LY3 cells xenografted SCID Beige mouse plasma at 25 mg/kg, po administered via gavage for 14 days and measured at 2 hrs post last dose by LC-MS/MS analysis; assay type: ADME, organism-based; details: time 14 day; in short: as §1
[29] = Cmax in CD1 mouse at 10 mg/kg, po measured up to 24 hrs by LC-MS/MS analysis; assay type: ADME, organism-based; design: route oral, dose 10 mg/kg, time <=24; details: in vivo
[30] = Clearance in Wistar rat at 3 mg/kg, iv measured up to 24 hrs by LC-MS/MS analysis; assay type: ADME, organism-based; details: in vivo
[31] = Fraction unbound in human OCI-LY3 cells xenografted SCID Beige mouse plasma at 200 mg/kg, po after 24 hrs by equilibrium dialysis method; assay type: ADME, organism-based; details: in vivo
In short: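 Mouse plasma protein binding is the mean of 2 determinations. It was applied to the plasma exposures at 12 and 24 h in the OCI-Ly3 PK/PD study to estimate unbound plasma levels.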

[32] = Drug concentration in human OCI-LY3 cells xenografted SCID Beige mouse plasma at 50 mg/kg, po administered via gavage for 14 days and measured at 2 hrs post last dose by LC-MS/MS analysis; assay type: ADME, organism-based; details: time 14 day; in short: as §1
[33] = Half life in CD1 mouse at 3 mg/kg, iv measured up to 24 hrs by LC-MS/MS analysis; assay type: ADME, organism-based; details: in vivo
[34] = Half life in dog at 1 mg/kg, iv measured up to 24 hrs by LC-MS/MS analysis; assay type: ADME, organism-based, Canis lupus familiaris; details: in vivo
[35] = Tmax in Wistar rat at 10 mg/kg, po measured up to 24 hrs by LC-MS/MS analysis; assay type: ADME, organism-based; details: in vivo
[36] = Volume of distribution in CD1 mouse at 3 mg/kg, iv measured up to 24 hrs by LC-MS/MS analysis; assay type: ADME, organism-based; details: in vivo
[37] = Volume of distribution in Wistar rat at 3 mg/kg, iv measured up to 24 hrs by LC-MS/MS analysis; assay type: ADME, organism-based; details: in vivo
[38] = AUC (0 to t) in Wistar rat at 3 mg/kg, iv measured up to 24 hrs by LC-MS/MS analysis; assay type: ADME, organism-based; design: route intravenous, dose 3 mg/kg, time <=24; details: in vivo
[39] = Volume of distribution in dog at 1 mg/kg, iv measured up to 24 hrs by LC-MS/MS analysis; assay type: ADME, organism-based, Canis lupus familiaris; details: in vivo
[40] = Drug concentration in human OCI-LY3 cells xenografted SCID Beige mouse plasma at 200 mg/kg, po administered via gavage for 14 days and measured at 2 hrs post last dose by LC-MS/MS analysis; assay type: ADME, organism-based; details: time 14 day; in short: as §1

- remaining at 1 h, 1 µM [1]: > 95%
- remaining at 1 h, 1 µM [2]: 91%
- Papp A→B at 2 h, 10 µM [3]: 8.5 ×10⁻⁶ cm/s
- remaining at 1 h, 1 µM [4]: > 95%
Structure (SMILES): CCC1(O)CCCN(c2nc3nc(N4CCOCC4)oc3cc2NC(=O)c2coc(-c3ccnc(C)c3)n2)C1 (centres undefined)

- remaining at 1 h, 1 µM [1]: > 95%
- AUC(0-t) at 24 h [5]: 86500 ng·h/mL
- concentration at 336 h [6]: 2670 ng/g
- bioavailability [7]: 100%
- concentration at 336 h [8]: 23300 ng/mL
- clearance [9]: 3.1 mL/min/kg
- AUC(0-t) at 24 h [10]: 12500 ng·h/mL
- t1/2 [11]: 5.3 h
- clearance [12]: 9.27 mL/min/kg
- C0 [13]: 27700 ng/mL
- AUC(0-t) at 24 h [14]: 5270 ng·h/mL
- Cmax [15]: 22100 ng/mL
- concentration at 336 h [16]: 8290 ng/g
- concentration at 336 h [17]: 37000 ng/g
- C0 [18]: 7480 ng/mL
- Tmax [19]: 0.5 h
- bioavailability [20]: 71%
- bioavailability [21]: 46%
- Tmax [22]: 1.17 h
- C0 [23]: 1960 ng/mL
- concentration at 336 h [24]: 17900 ng/g
- AUC(0-t) at 24 h [25]: 6060 ng·h/mL
- Cmax [26]: 12800 ng/mL
- AUC(0-t) at 24 h [27]: 171000 ng·h/mL
- remaining at 1 h, 1 µM [2]: > 95%
- concentration at 336 h [28]: 5080 ng/mL
- Cmax [29]: 6620 ng/mL
- CL [30]: 0.4 mL/min/kg
- Papp A→B at 2 h, 10 µM [3]: 8.9 ×10⁻⁶ cm/s
- Cp(f) [31]: 49.3 ng/mL
- concentration at 336 h [32]: 11600 ng/mL
- half-life [33]: 2.6 h
- half-life [34]: 2.6 h
- Tmax [35]: 1.2 h
- Vd [36]: 0.661 L/kg
- Vd [37]: 2 L/kg
- remaining at 1 h, 1 µM [4]: > 95%
- AUC(0-t) at 24 h [38]: 112000 ng·h/mL
- Vd [39]: 0.5 L/kg
- concentration at 336 h [40]: 39100 ng/mL
Structure (SMILES): Cc1cc(-c2nc(C(=O)Nc3cc4oc(N5CCOCC5)nc4nc3N3CC[C@@H](O)C3)co2)ccn1 [EMAVUSERTIB]

- remaining at 1 h, 1 µM [1]: > 95%
- remaining at 1 h, 1 µM [2]: 82%
- Papp A→B at 2 h, 10 µM [3]: 1 ×10⁻⁶ cm/s
- remaining at 1 h, 1 µM [4]: > 95%
Structure (SMILES): Cc1cc(-c2nc(C(=O)Nc3cc4oc(N5CCOCC5)nc4nc3N3CC[C@@H](N)C3)co2)ccn1

- remaining at 1 h, 1 µM [1]: > 95%
- remaining at 1 h, 1 µM [2]: > 95%
- Papp A→B at 2 h, 10 µM [3]: 21 ×10⁻⁶ cm/s
- remaining at 1 h, 1 µM [4]: 90%
Structure (SMILES): O=C(Nc1cc2oc(N3CCOCC3)nc2nc1C1CC1)c1coc(N2CC[C@H](O)C2)n1

- remaining at 1 h, 1 µM [1]: 68%
- remaining at 1 h, 1 µM [2]: 50%
- remaining at 1 h, 1 µM [4]: 69%
Structure (SMILES): Cc1cc(-c2nc(C(=O)Nc3cc4oc(N5CCOCC5)nc4nc3N3CCC(F)CC3)co2)ccn1

- remaining at 1 h, 1 µM [1]: > 95%
- remaining at 1 h, 1 µM [2]: > 95%
- Papp A→B at 2 h, 10 µM [3]: 13.5 ×10⁻⁶ cm/s
- remaining at 1 h, 1 µM [4]: > 95%
Structure (SMILES): Cc1cc(-c2nc(C(=O)Nc3cc4oc(N5CCOCC5)nc4nc3N3CCC(O)CC3)co2)ccn1

Source: ChEMBL document CHEMBL4665913, “Discovery of CA-4948, an Orally Bioavailable IRAK4 Inhibitor for Treatment of Hematologic Malignancies” (ACS Med Chem Lett, 2020)
